Experimental data from ChEMBL document CHEMBL1123469, “Synthesis and activity of 6-aryl-3-(hydroxypolymethyleneamino)pyridazines in animal models of epilepsy” (1986).

Tests used:
Assay type in all cases: functional
Mus musculus [1] = test: Compound was evaluated for the sedative property by the rotarod test at 150 mg/kg
Procedure, shortened: (§1)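 Motor coordination was tested on the rotorod in groups of 10 female Swiss CD1 mice (18-23 g). Drug or vehicle was given orally, test compounds in dilute HCl (pH 3), 60 min before testing.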

Mus musculus [2] = test: Evaluated for Bicuculline-induced lethality (anticonvulsant activity) when administered orally in mice.; settings: po
Procedure, shortened: (§2)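 Female Swiss albino CD1 mice (18-23 g), oral dosing (20 mL/kg); test compounds dissolved in dilute HCl (pH 3), reference drugs suspended in 5% gum tragacanth. Bicuculline challenge, scoring protection from seizures and from lethality. […] Weakly active agents reported as percent protected at the stated dose.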

Mus musculus [3] = test: Evaluated for anticonvulsant activity when administered orally in mice by Maximal electroshock (MES).; settings: po
Procedure, shortened: (§3)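 Female Swiss CD1 mice (18-23 g), groups of 10, were dosed orally at 20 mL/kg. Test compounds were given in dilute HCl (pH 3) and references in 5% gum tragacanth, 60 min before a 60-V alternating current for 0.3 s through corneal electrodes. Protection meant abolition of the hindlimb tonic extensor component.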

Mus musculus [4] = test: Evaluated for Bicuculline-induced seizures (anticonvulsant activity) when administered orally in mice.; settings: po
Procedure, shortened: (§4)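 Female Swiss CD1 mice (18-23 g) were dosed orally at 20 mL/kg, test compounds in dilute HCl (pH 3) and references in gum tragacanth. Protection against bicuculline- or pentylenetetrazole-induced clonic/tonic seizures and lethality was scored.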

Mus musculus [5] = test: Compound was evaluated for the sedative property by the rotarod test at 20 mg/kg; procedure, shortened: as §1
Mus musculus [6] = test: Compound was evaluated for anticonvulsant activity when administered 10 mg/kg orally in mice Maximal electroshock (MES); settings: route oral; procedure, shortened: as §3
Mus musculus [7] = test: Compound was evaluated for Bicuculline-induced seizures (anticonvulsant activity) when administered 10 mg/kg orally in mice; settings: route oral; procedure, shortened: as §2
Mus musculus [8] = test: Compound was evaluated for the sedative property by the rotarod test at 10 mg/kg; procedure, shortened: as §1
Mus musculus [9] = test: Compound was evaluated for anticonvulsant activity when administered 1 mg/kg orally in mice Maximal electroshock (MES); settings: route oral; procedure, shortened: as §3
Mus musculus [10] = test: Compound was evaluated for Bicuculline-induced seizures (anticonvulsant activity) when administered 1 mg/kg orally in mice; settings: route oral; procedure, shortened: as §2
Mus musculus [11] = test: Compound was evaluated for the sedative property by the rotarod test at 1 mg/kg; procedure, shortened: as §1
Mus musculus [12] = test: Anticonvulsant activity in Clonic seizures when administered orally in mice; settings: po; procedure, shortened: as §4
Mus musculus [13] = test: Compound was evaluated for the sedative properties by the rotarod test when 100 mg/Kg was administered in mice; procedure, shortened: as §1
Mus musculus [14] = test: Compound was evaluated for Bicuculline-induced seizures (anticonvulsant activity)when administered orally in mice; settings: po; procedure, shortened: as §2
Mus musculus [15] = test: Compound was evaluated for Bicuculline-induced lethality (anticonvulsant activity) when administered 20 mg/Kg orally in mice; procedure, shortened: as §2
Papio hamadryas = organism: Papio hamadryas; test: Antagonist activity to generalized seizures Photically induced seizures in senegalese Papio papio baboons
Procedure, shortened: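 Naturally photosensitive baboons of both sexes (4-7 kg) were dosed orally, test compounds in dilute HCl (pH 3) and references in 5% gum tragacanth, at 4 mL/kg. They were photically stimulated at hourly intervals afterwards, and the myoclonic response was graded after Killam. Threshold active dose is the first dose that protected at least two of four animals for at least 2 h.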

Mus musculus [16] = test: Anticonvulsant activity in tonic seizures when administered orally in mice; settings: po
Mus musculus [17] = test: Anticonvulsant activity in Maximal electroshock (MES) when administered orally in mice; settings: po; procedure, shortened: as §3
Rattus norvegicus = organism: Rattus norvegicus; test: Antagonist activity to generalized seizures kindled amygdaloid seizures in rats
Procedure, shortened: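 Male Sprague-Dawley rats (200-500 g), groups of 10, carried platinum electrodes in the right basolateral amygdala. They counted as kindled after stage-5 seizures on 3 consecutive days at 30-90 μA. A control stimulation was followed by an oral dose (5 mL/kg) and restimulation 1 h later. After-discharge duration and Racine seizure stage were compared with vehicle.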

Work on OC1CCN(c2ccc(-c3cc(Cl)ccc3Cl)nn2)CC1 yielded a Protected (Mus musculus [1]) of 10% and an ED50 (Mus musculus [2]) of 101 mg/kg.

With O=C1CCN(c2ccc(-c3ccc(Cl)cc3Cl)nn2)CC1 the ED50 (Mus musculus [3]) was 5 mg/kg, the ED50 (Mus musculus [4]) was 7.3 mg/kg and the ED50 (Mus musculus [2]) was 7 mg/kg. The Protected (Mus musculus [5]) was 50%.

For OC1CCN(c2ccc(-c3ccccn3)nn2)CC1, the Protected (Mus musculus [6]) was 0%, the Protected (Mus musculus [7]) was 0% and the Protected (Mus musculus [8]) was 20%.

CN(C)C(=O)OC1CCN(c2ccc(-c3ccc(Cl)cc3Cl)nn2)CC1 showed a Protected (Mus musculus [9]) of 66%, a Protected (Mus musculus [10]) of 30% and a Protected (Mus musculus [11]) of 20%.

O=C1NC(=O)C(c2ccccc2)(c2ccccc2)N1 [PHENYTOIN] was tested, and the ED50 (Mus musculus [12]) was greater than 80 mg/kg, the Protected (Mus musculus [13]) was 30% and the ED50 (Mus musculus [14]) was 11 mg/kg. The Protected (Mus musculus [15]) was 25%, the Threshold active dose (Papio hamadryas) was 50 mg/kg and the ED50 (Mus musculus [16]) was 7 mg/kg. For the same molecule, the ED50 (Mus musculus [17]) was 23 mg/kg and the Threshold active dose (Rattus norvegicus) was 20 mg/kg.
